Key:
Cytochrome P450 3A4 [1] = target: T1, Cytochrome P450 3A4 (Homo sapiens, UniProt P08684); assay: Inhibition of human CYP3A4 using 7-benzyloxy-4-trifluoromethylcoumarin as substrate; type: ADME
Method in brief: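 Inhibition of human CYP3A4 with 7-benzyloxy-4-trifluoromethylcoumarin (BFC) as substrate. Values given as IC50.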

[2] = Metabolic stability in human liver microsomes assessed as parent compound remaining after 30 mins; type: ADME, Microsome; settings: read-out: Stability
Method in brief: (§1)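 Compounds incubated with liver microsomes from human, rat, mouse, dog or monkey. Read-out is percent parent compound remaining at 30 min of incubation.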

[3] = target: T2, Prostaglandin E2 receptor EP3 subtype (Homo sapiens, UniProt P43115); assay: Displacement of [3H]PGE2 from human EP3 receptor in presence of 10% human serum
T2 sequence (P43115 whole entry): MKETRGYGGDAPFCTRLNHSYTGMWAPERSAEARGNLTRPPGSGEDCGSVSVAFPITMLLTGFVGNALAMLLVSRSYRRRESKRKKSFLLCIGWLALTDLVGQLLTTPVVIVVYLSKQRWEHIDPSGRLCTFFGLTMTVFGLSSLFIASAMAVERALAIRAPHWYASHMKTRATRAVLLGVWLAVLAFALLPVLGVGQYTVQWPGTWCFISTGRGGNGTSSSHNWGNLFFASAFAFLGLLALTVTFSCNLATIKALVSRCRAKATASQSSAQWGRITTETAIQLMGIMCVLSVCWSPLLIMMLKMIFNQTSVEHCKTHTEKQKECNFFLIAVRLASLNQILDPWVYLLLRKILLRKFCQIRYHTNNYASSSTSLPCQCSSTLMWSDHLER

[4] = Metabolic stability in mouse liver microsomes assessed as parent compound remaining after 30 mins; type: ADME, Microsome; settings: read-out: Stability; method in brief: as §1
[5] = target: T2, Prostaglandin E2 receptor EP3 subtype; assay: Displacement of [3H]PGE2 from human EP3 receptor in buffer
Rattus norvegicus = species: Rattus norvegicus; assay: Antithrombotic activity in rat assessed as platelet aggregation; type: functional
Method in brief: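 Functional EP3 antagonism measured in a rat platelet aggregation assay. Values reported as EC50 in nM.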

[6] = Metabolic stability in rat liver microsomes assessed as parent compound remaining after 30 mins; type: ADME, Microsome; settings: read-out: Stability; method in brief: as §1
[7] = target: T2, Prostaglandin E2 receptor EP3 subtype; assay: Partial displacement of [3H]PGE2 from human EP3 receptor in presence of 10% human serum
[8] = target: Prostaglandin F2-alpha receptor (Homo sapiens, UniProt P43088); assay: Binding affinity to human FP receptor by radioligand displacement assay
Chain of Prostaglandin F2-alpha receptor (P43088 whole entry): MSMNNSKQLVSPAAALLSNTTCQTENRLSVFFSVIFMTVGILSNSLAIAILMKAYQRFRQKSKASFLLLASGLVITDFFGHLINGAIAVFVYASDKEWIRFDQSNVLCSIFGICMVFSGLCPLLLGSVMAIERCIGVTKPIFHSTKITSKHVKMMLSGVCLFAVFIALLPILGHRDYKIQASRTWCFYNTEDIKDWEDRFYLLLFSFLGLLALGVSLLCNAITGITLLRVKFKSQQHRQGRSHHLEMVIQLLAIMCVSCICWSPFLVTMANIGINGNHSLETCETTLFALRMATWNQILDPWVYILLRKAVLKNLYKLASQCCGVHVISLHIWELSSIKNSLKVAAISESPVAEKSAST
Method in brief: (§2)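 Radioligand displacement assays on a human prostanoid receptor panel (EP2, EP4, FP, IP). IC50 values reported in µM.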

[9] = Half life in mouse at 6 mg/kg, iv; type: ADME, organism-based; design: dose 6 mg/kg, route intravenous; settings: in vivo
Method in brief: (§3)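 Single iv dose of 6 mg/kg given to mouse and to rat. Half-life in hours derived from the plasma pharmacokinetic parameters, alongside predicted clearance and steady-state volume of distribution.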

Prostacyclin receptor = Prostacyclin receptor (Homo sapiens, UniProt P43119); assay: Binding affinity to human IP receptor by radioligand displacement assay; method in brief: as §2
Chain of Prostacyclin receptor (P43119 whole entry): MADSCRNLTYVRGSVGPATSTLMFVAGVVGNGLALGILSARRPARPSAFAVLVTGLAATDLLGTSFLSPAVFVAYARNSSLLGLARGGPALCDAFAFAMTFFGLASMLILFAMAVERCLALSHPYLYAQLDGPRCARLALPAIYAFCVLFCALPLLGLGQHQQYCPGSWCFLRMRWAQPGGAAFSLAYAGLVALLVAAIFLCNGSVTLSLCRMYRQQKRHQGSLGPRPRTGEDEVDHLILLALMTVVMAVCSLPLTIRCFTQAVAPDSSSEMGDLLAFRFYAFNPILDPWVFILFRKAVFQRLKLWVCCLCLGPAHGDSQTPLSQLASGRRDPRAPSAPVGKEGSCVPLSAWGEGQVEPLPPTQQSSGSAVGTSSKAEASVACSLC

[10] = target: Prostaglandin E2 receptor EP4 subtype (Homo sapiens, UniProt P35408); assay: Binding affinity to human EP4 receptor by radioligand displacement assay; method in brief: as §2
Chain of Prostaglandin E2 receptor EP4 subtype (P35408 whole entry): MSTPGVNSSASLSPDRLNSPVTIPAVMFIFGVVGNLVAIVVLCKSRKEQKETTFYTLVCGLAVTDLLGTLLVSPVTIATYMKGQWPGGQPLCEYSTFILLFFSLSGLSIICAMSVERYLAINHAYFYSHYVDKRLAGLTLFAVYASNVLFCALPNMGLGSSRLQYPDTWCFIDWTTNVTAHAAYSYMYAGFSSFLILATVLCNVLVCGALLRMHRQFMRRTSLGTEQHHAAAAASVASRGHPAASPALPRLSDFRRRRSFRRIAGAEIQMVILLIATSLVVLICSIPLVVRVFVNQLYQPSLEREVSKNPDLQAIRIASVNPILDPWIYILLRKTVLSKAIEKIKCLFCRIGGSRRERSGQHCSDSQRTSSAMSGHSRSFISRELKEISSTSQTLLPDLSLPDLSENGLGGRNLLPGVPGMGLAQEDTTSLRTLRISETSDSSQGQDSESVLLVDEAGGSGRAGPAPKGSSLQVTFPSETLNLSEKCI

Cytochrome P450 3A4 [11] = target: T1, Cytochrome P450 3A4; assay: Inhibition of human CYP3A4 using dibenzylfluorescein as substrate; type: ADME
Method in brief: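 Inhibition of human CYP3A4 with dibenzylfluorescein (DBF) as substrate. Values given as IC50.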

[12] = target: Prostaglandin E2 receptor EP2 subtype (Homo sapiens, UniProt P43116); assay: Binding affinity to human EP2 receptor by radioligand displacement assay; method in brief: as §2
Chain of Prostaglandin E2 receptor EP2 subtype (P43116 whole entry): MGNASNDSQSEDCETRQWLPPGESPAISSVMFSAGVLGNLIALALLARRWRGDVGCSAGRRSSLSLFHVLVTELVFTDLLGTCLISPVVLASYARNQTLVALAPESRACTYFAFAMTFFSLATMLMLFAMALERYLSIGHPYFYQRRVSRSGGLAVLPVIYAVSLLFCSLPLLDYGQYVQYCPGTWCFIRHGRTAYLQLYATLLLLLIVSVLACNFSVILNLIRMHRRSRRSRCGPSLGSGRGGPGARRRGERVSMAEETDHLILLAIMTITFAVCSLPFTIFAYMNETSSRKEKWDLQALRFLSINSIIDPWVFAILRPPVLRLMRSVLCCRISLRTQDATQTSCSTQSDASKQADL

Cytochrome P450 2C9 = Cytochrome P450 2C9 (Homo sapiens, UniProt P11712); assay: Inhibition of human CYP2C9; type: ADME
Chain of Cytochrome P450 2C9 (P11712 whole entry): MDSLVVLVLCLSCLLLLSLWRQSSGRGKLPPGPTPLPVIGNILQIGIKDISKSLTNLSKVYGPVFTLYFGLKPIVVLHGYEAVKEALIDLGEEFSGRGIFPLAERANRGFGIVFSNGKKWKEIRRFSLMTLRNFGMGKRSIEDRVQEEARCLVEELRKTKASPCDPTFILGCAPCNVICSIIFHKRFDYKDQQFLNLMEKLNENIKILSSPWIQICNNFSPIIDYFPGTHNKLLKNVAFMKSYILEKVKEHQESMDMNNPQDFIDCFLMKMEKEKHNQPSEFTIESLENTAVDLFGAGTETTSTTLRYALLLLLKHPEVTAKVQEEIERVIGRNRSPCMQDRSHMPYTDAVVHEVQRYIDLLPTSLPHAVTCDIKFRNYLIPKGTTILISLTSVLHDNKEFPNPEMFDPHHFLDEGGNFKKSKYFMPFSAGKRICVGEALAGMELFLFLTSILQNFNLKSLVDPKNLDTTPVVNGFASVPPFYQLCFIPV

[13] = Half life in rat at 6 mg/kg, iv; type: ADME, organism-based; design: dose 6 mg/kg, route intravenous; settings: in vivo; method in brief: as §3
Cytochrome P450 2D6 = Cytochrome P450 2D6 (Homo sapiens, UniProt P10635); assay: Inhibition of human CYP2D6; type: ADME
Chain of Cytochrome P450 2D6 (P10635 whole entry): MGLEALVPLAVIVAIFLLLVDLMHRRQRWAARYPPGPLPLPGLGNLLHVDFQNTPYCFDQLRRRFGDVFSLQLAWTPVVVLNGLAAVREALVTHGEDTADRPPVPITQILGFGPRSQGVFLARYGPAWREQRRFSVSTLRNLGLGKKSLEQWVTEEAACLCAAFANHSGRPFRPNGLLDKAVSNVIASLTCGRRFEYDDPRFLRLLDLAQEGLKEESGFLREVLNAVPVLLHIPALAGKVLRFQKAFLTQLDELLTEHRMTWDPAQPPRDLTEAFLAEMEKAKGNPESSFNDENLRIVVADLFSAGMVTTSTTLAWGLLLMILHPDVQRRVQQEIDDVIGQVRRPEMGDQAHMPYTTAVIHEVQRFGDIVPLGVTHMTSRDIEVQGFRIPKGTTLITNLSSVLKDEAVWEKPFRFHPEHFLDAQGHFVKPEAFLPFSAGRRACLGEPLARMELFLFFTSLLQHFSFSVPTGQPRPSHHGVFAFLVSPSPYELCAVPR

Cytochrome P450 1A2 = target: T3, Cytochrome P450 1A2 (Homo sapiens, UniProt P05177); assay: Inhibition of human CYP1A2; type: ADME
T3 sequence (P05177 whole entry): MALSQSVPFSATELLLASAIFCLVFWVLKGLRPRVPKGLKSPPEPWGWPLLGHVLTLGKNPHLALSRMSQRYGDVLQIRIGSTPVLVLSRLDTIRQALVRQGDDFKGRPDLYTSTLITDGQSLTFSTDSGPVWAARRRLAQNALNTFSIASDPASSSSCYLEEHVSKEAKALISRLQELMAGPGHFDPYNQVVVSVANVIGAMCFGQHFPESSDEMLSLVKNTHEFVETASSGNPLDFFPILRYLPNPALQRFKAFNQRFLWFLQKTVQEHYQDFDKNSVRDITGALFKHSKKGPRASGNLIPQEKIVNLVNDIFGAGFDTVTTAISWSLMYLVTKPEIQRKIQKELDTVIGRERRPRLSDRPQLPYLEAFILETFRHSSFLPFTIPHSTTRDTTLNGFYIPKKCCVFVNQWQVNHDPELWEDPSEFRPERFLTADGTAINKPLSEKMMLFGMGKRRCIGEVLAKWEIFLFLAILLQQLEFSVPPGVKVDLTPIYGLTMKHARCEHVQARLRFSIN

[14] = Metabolic stability in monkey liver microsomes assessed as parent compound remaining after 30 mins; type: ADME, Macaca mulatta, Microsome; settings: rhesus monkey, read-out: Stability; method in brief: as §1
[15] = assessed as parent compound remaining after 30 mins; settings: read-out: Stability
[16] = Metabolic stability in dog liver microsomes assessed as parent compound remaining after 30 mins; type: ADME, Canis lupus familiaris, Microsome; settings: read-out: Stability; method in brief: as §1

T1 sequence (P08684 whole entry): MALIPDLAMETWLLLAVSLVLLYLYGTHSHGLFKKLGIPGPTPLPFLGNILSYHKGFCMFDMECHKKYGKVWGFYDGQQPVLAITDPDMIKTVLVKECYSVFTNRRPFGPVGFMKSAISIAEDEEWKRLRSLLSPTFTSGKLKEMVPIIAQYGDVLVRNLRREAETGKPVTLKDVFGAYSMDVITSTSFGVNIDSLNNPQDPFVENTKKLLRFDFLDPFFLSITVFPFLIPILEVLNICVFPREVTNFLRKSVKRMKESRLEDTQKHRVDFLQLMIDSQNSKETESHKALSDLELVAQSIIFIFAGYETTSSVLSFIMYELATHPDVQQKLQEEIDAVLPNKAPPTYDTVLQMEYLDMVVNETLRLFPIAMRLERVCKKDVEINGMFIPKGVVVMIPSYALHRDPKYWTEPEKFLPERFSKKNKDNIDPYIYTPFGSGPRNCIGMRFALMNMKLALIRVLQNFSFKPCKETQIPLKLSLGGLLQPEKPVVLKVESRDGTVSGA

Compound	inhibition (INH) (Cytochrome P450 3A4 [1])	remaining at 0.5 h [2] [%]	IC50 [3] [nM]	remaining at 0.5 h [4] [%]	IC50 [5] [nM]	IC50 (Rattus norvegicus) [nM]	remaining at 0.5 h [6] [%]	also measured
O=C(/C=C/c1cccc2c1N(Cc1ccc3ccccc3c1)C(=O)C2(F)F)NS(=O)(=O)c1cc(Cl)c(Cl)s1	Active	79.3	20.8	80.7	11.6	> 800	71.8	
O=C(/C=C/c1cccc2c1N(Cc1ccc3ccccc3c1)C(=O)C2(F)F)NS(=O)(=O)c1cccs1	Active				202	> 800		IC50 [7]: Active
O=C(/C=C/c1cccc2c1N(Cc1ccc3ccccc3c1)C(=O)C2O)NS(=O)(=O)c1ccc(F)cc1 (centres undefined)	Not Active	97.7	19.4	83.4	0.9		103	IC50 [8]: > 20000 nM; half-life [9]: 2.1 h; IC50 (Prostacyclin receptor): > 20000 nM; IC50 [10]: 15100 nM; inhibition (INH) (Cytochrome P450 3A4 [11]): Active; IC50 [12]: > 20000 nM; inhibition (INH) (Cytochrome P450 2C9): Active; half-life [13]: 1.75 h; inhibition (INH) (Cytochrome P450 2D6): Not Active; EC50 (Rattus norvegicus): 63 nM; inhibition (INH) (Cytochrome P450 1A2): Not Active
O=C(/C=C/c1cccc2c1N(Cc1ccc(Cl)cc1Cl)C(=O)C2)NS(=O)(=O)c1cc(Cl)c(Cl)s1		76.8	92.8	56.8	2.9		46.3	remaining at 0.5 h [14]: 76.9%
O=C(/C=C/c1cccc2c1N(Cc1ccc(Cl)cc1Cl)C(=O)C2(F)F)NS(=O)(=O)c1cccs1	Active				237	> 800		IC50 [7]: Active
O=C(/C=C/c1cccc2c1N(Cc1ccc3ccccc3c1)C(=O)C21OCCO1)NS(=O)(=O)c1cccs1			679		13			remaining at 0.5 h [15]: 37.8%
O=C(/C=C/c1cccc2c1N(Cc1ccc(Cl)cc1Cl)C(=O)C2(F)F)NS(=O)(=O)c1cc(Cl)c(Cl)s1	Active	94.4	64	100	3.8	> 800	94.8	remaining at 0.5 h [14]: 67.3%; remaining at 0.5 h [16]: 83.3%
O=C(/C=C/c1cccc2c1N(Cc1ccc3ccccc3c1)C(=O)C2O)NS(=O)(=O)c1ccc(F)c(F)c1 (centres undefined)	Not Active	89.3	7.6	72.7	1.6		87.9	IC50 [8]: > 20000 nM; IC50 (Prostacyclin receptor): > 20000 nM; IC50 [10]: 2300 nM; inhibition (INH) (Cytochrome P450 3A4 [11]): Active; IC50 [12]: > 20000 nM; inhibition (INH) (Cytochrome P450 2C9): Active; inhibition (INH) (Cytochrome P450 2D6): Not Active; EC50 (Rattus norvegicus): 87 nM; inhibition (INH) (Cytochrome P450 1A2): Not Active
O=C(/C=C/c1cccc2c1N(Cc1ccc(Cl)cc1Cl)C(=O)C2)NS(=O)(=O)c1cccs1					56			IC50 [7]: Active
O=C(/C=C/c1cccc2c1N(Cc1ccc3ccccc3c1)C(=O)C2)NS(=O)(=O)c1cc(Cl)c(Cl)s1		105	5.4	63.8	1.3		32.9	remaining at 0.5 h [16]: 79.5%; EC50 (Rattus norvegicus): 27 nM
CC1C(=O)N(Cc2ccc3ccccc3c2)c2c(/C=C/C(=O)NS(=O)(=O)c3cccs3)cccc21 (centres undefined)		43.5	96.5	32.6	3.5		48	remaining at 0.5 h [14]: 35.3%; remaining at 0.5 h [16]: 81.8%
O=C(/C=C/c1cccc2c1N(Cc1ccc(F)c(F)c1)C(=O)C2(CO)CO)NS(=O)(=O)c1ccc(F)c(F)c1					45.4			IC50 [7]: Active
O=C(/C=C/c1cccc2c1N(Cc1ccc(Cl)cc1Cl)C(=O)C21OCCO1)NS(=O)(=O)c1cc(Cl)c(Cl)s1					3.8			IC50 [7]: Active; remaining at 0.5 h [15]: 28.4%
CC1C(=O)N(Cc2ccc3ccccc3c2)c2c(/C=C/C(=O)NS(=O)(=O)c3cc(Cl)c(Cl)s3)cccc21 (centres undefined)		48.2	3.2	67.7	4.4		8	remaining at 0.5 h [16]: 67.7%; EC50 (Rattus norvegicus): 2 nM

The next compounds have a lower IC50 [5] than those just listed; values first:

inhibition (INH) (Cytochrome P450 3A4 [1])	remaining at 0.5 h [2] [%]	IC50 [3] [nM]	remaining at 0.5 h [4] [%]	IC50 [5] [nM]	IC50 (Rattus norvegicus) [nM]	remaining at 0.5 h [6] [%]	Compound	also measured
Not Active	95.6	9.4	73.5	0.6		99.7	O=C(/C=C/c1cccc2c1N(Cc1ccc3ccccc3c1)C(=O)C2O)NS(=O)(=O)c1cc(F)c(F)cc1F (centres undefined)	IC50 [8]: > 20000 nM; IC50 (Prostacyclin receptor): > 20000 nM; IC50 [10]: 8700 nM; inhibition (INH) (Cytochrome P450 3A4 [11]): Active; IC50 [12]: > 20000 nM; inhibition (INH) (Cytochrome P450 2C9): Active; inhibition (INH) (Cytochrome P450 2D6): Not Active; EC50 (Rattus norvegicus): 69 nM; inhibition (INH) (Cytochrome P450 1A2): Not Active
Active	68.8	9.3	47.9	0.3	> 800	54.2	O=C(/C=C/c1cccc2c1N(Cc1ccc3ccccc3c1)C(=O)C2(F)F)NS(=O)(=O)c1cc(F)c(F)cc1F	
Active	79.4	4.5	41.3	0.3	> 800	62.1	O=C(/C=C/c1cccc2c1N(Cc1ccc3ccccc3c1)C(=O)C2(F)F)NS(=O)(=O)c1ccc(Cl)c(Cl)c1	
Active	74.4	6.5	71	0.2	> 800	80.1	O=C(/C=C/c1cccc2c1N(Cc1ccc(Cl)cc1Cl)C(=O)C2(F)F)NS(=O)(=O)c1ccc(F)c(F)c1	
Active	73.1	5.5	82.8	0.2	> 800	70.4	O=C(/C=C/c1cccc2c1N(Cc1ccc(Cl)cc1Cl)C(=O)C2(F)F)NS(=O)(=O)c1ccc(Cl)c(Cl)c1	
Active	68.1	5	47.1	0.2	> 800	45	O=C(/C=C/c1cccc2c1N(Cc1ccc3ccccc3c1)C(=O)C2(F)F)NS(=O)(=O)c1ccc(F)c(F)c1	
Active	74.6	5.6	60.6	0.2	> 800	77.4	O=C(/C=C/c1cccc2c1N(Cc1ccc(Cl)cc1Cl)C(=O)C2(F)F)NS(=O)(=O)c1cc(F)c(F)cc1F	
Active	66.6	7.7	31.2	0.2	> 800	62.2	O=C(/C=C/c1cccc2c1N(Cc1ccc(Cl)cc1Cl)C(=O)C2(F)F)NS(=O)(=O)c1cccc(Cl)c1	
Active	64.5	1.9	21.6	0.1	> 800	21	O=C(/C=C/c1cccc2c1N(Cc1ccc3ccccc3c1)C(=O)C2(F)F)NS(=O)(=O)c1cccc(Cl)c1	
